# Key:
# Type in all cases: functional
# Details in all cases: read-out: Activity
# SF-539 = test: Growth inhibition of human SF-539 cells assessed as cell growth at 10 uM incubated for 48 hrs by sulforhodamine B assay relative to control
# In short: (§1)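 Run by the NCI Developmental Therapeutics Program as part of its 60-line human tumour panel. Each compound tested at a single 10 µM dose. Growth expressed as % relative to untreated control cells (100%).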
# UACC-62 = test: Growth inhibition of human UACC-62 cells assessed as cell growth at 10 uM incubated for 48 hrs by sulforhodamine B assay relative to control; in short: as §1
# SNB-75 = test: Growth inhibition of human SNB-75 cells assessed as cell growth at 10 uM incubated for 48 hrs by sulforhodamine B assay relative to control; in short: as §1
# NCI-H460 = test: Growth inhibition of human NCI-H460 cells assessed as cell growth at 10 uM incubated for 48 hrs by sulforhodamine B assay relative to control
# In short: (§2)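 Submitted to the NCI Developmental Therapeutics Program for the NCI60 human tumour cell line panel. First screen at a single 10 µM concentration. Read-out is growth relative to untreated control cells set at 100%.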
# IGROV-1 = test: Growth inhibition of human IGROV-1 cells assessed as cell growth at 10 uM incubated for 48 hrs by sulforhodamine B assay relative to control; in short: as §2
# T47D = test: Growth inhibition of human T47D cells assessed as cell growth at 10 uM incubated for 48 hrs by sulforhodamine B assay relative to control; in short: as §1
# NCI/ADR-RES = test: Growth inhibition of human NCI/ADR-RES cells assessed as cell growth at 10 uM incubated for 48 hrs by sulforhodamine B assay relative to control; in short: as §2
# SW-620 = test: Growth inhibition of human SW-620 cells assessed as cell growth at 10 uM incubated for 48 hrs by sulforhodamine B assay relative to control; in short: as §1
# MDA-MB-231 = test: Growth inhibition of human MDA-MB-231 cells assessed as cell growth at 10 uM incubated for 48 hrs by sulforhodamine B assay relative to control; in short: as §2
# RPMI-8226 = test: Growth inhibition of human RPMI-8226 cells assessed as cell growth at 10 uM incubated for 48 hrs by sulforhodamine B assay relative to control; in short: as §1
# A498 = test: Growth inhibition of human A498 cells assessed as cell growth at 10 uM incubated for 48 hrs by sulforhodamine B assay relative to control
# In short: (§3)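 NCI Developmental Therapeutics Program NCI60 panel. Compounds that were active in the 10 µM one-dose screen went on to dose–response testing. Growth at each concentration is expressed relative to untreated control (100%). GI50 (concentration giving 50% of maximal inhibition of proliferation) and TGI (concentration giving total growth inhibition) were derived from the curves.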
# OVCAR-3 = test: Growth inhibition of human OVCAR-3 cells assessed as cell growth at 10 uM incubated for 48 hrs by sulforhodamine B assay relative to control; in short: as §1
# OVCAR-4 = test: Growth inhibition of human OVCAR-4 cells assessed as cell growth at 10 uM incubated for 48 hrs by sulforhodamine B assay relative to control; in short: as §1
# MDA-MB-435 = test: Growth inhibition of human MDA-MB-435 cells assessed as cell growth at 10 uM incubated for 48 hrs by sulforhodamine B assay relative to control; in short: as §2
# MCF7 = test: Growth inhibition of human MCF7 cells assessed as cell growth at 10 uM incubated for 48 hrs by sulforhodamine B assay relative to control; in short: as §2
# LOX IMVI = test: Growth inhibition of human LOX IMVI cells assessed as cell growth at 10 uM incubated for 48 hrs by sulforhodamine B assay relative to control; in short: as §2
# OVCAR-8 = test: Growth inhibition of human OVCAR-8 cells assessed as cell growth at 10 uM incubated for 48 hrs by sulforhodamine B assay relative to control; in short: as §1
# NCI-H226 = test: Growth inhibition of human NCI-H226 cells assessed as cell growth at 10 uM incubated for 48 hrs by sulforhodamine B assay relative to control; in short: as §2
# HOP-92 = test: Growth inhibition of human HOP-92 cells assessed as cell growth at 10 uM incubated for 48 hrs by sulforhodamine B assay relative to control; in short: as §2
# HCT-15 = test: Growth inhibition of human HCT-15 cells assessed as cell growth at 10 uM incubated for 48 hrs by sulforhodamine B assay relative to control; in short: as §2
# PC-3 = test: Growth inhibition of human PC-3 cells assessed as cell growth at 10 uM incubated for 48 hrs by sulforhodamine B assay relative to control; in short: as §1
# CCRF-CEM = test: Growth inhibition of human CCRF-CEM cells assessed as cell growth at 10 uM incubated for 48 hrs by sulforhodamine B assay relative to control; in short: as §3
# K562 = test: Growth inhibition of human K562 cells assessed as cell growth at 10 uM incubated for 48 hrs by sulforhodamine B assay relative to control; in short: as §2
# COLO 205 = test: Growth inhibition of human COLO 205 cells assessed as cell growth at 10 uM incubated for 48 hrs by sulforhodamine B assay relative to control; in short: as §3
# SF-268 = test: Growth inhibition of human SF-268 cells assessed as cell growth at 10 uM incubated for 48 hrs by sulforhodamine B assay relative to control; in short: as §1
# OVCAR-5 = test: Growth inhibition of human OVCAR-5 cells assessed as cell growth at 10 uM incubated for 48 hrs by sulforhodamine B assay relative to control; in short: as §1
# SNB-19 = test: Growth inhibition of human SNB-19 cells assessed as cell growth at 10 uM incubated for 48 hrs by sulforhodamine B assay relative to control; in short: as §1
# SN12C = test: Growth inhibition of human SN12C cells assessed as cell growth at 10 uM incubated for 48 hrs by sulforhodamine B assay relative to control; in short: as §1
# UO-31 = test: Growth inhibition of human UO-31 cells assessed as cell growth at 10 uM incubated for 48 hrs by sulforhodamine B assay relative to control; in short: as §1
# UACC-257 = test: Growth inhibition of human UACC-257 cells assessed as cell growth at 10 uM incubated for 48 hrs by sulforhodamine B assay relative to control; in short: as §1
# MOLT-4 = test: Growth inhibition of human MOLT-4 cells assessed as cell growth at 10 uM incubated for 48 hrs by sulforhodamine B assay relative to control; in short: as §2
# SK-MEL-5 = test: Growth inhibition of human SK-MEL-5 cells assessed as cell growth at 10 uM incubated for 48 hrs by sulforhodamine B assay relative to control; in short: as §1
# Malme-3M = test: Growth inhibition of human Malme-3M cells assessed as cell growth at 10 uM incubated for 48 hrs by sulforhodamine B assay relative to control; in short: as §2
# Hs-578T = test: Growth inhibition of human Hs-578T cells assessed as cell growth at 10 uM incubated for 48 hrs by sulforhodamine B assay relative to control; in short: as §2
# NCI-H322M = test: Growth inhibition of human NCI-H322M cells assessed as cell growth at 10 uM incubated for 48 hrs by sulforhodamine B assay relative to control; in short: as §2
# RXF 393 = test: Growth inhibition of human RXF 393 cells assessed as cell growth at 10 uM incubated for 48 hrs by sulforhodamine B assay relative to control; in short: as §1
SMILES,growth at 10 µM (SF-539),growth at 10 µM (UACC-62),growth at 10 µM (SNB-75),growth at 10 µM (NCI-H460),growth at 10 µM (IGROV-1),growth at 10 µM (T47D),growth at 10 µM (NCI/ADR-RES),growth at 10 µM (SW-620),growth at 10 µM (MDA-MB-231),growth at 10 µM (RPMI-8226),growth at 10 µM (A498),growth at 10 µM (OVCAR-4),growth at 10 µM (MDA-MB-435),growth at 10 µM (MCF7),growth at 10 µM (LOX IMVI),growth at 10 µM (OVCAR-8),growth at 10 µM (NCI-H226),growth at 10 µM (HOP-92),growth at 10 µM (HCT-15),growth at 10 µM (PC-3),other results
CC1(C)CCc2cc(-c3ccn(S(=O)(=O)c4ccc(C(C)(C)C)cc4)n3)ccc2O1,91.2%,70.4%,100%,82.9%,93.3%,84.9%,82.5%,89.7%,78.4%,65.1%,68.4%,63.2%,93%,95.7%,96.5%,84.5%,70.5%,73.2%,87%,72.9%,growth at 10 µM (OVCAR-3): 91.8%; growth at 10 µM (CCRF-CEM): 74.4%; growth at 10 µM (K562): 72.2%; growth at 10 µM (COLO 205): 118%; growth at 10 µM (SF-268): 92.1%; growth at 10 µM (OVCAR-5): 99.6%; growth at 10 µM (SNB-19): 88.2%; growth at 10 µM (SN12C): 87.7%; growth at 10 µM (UO-31): 84.8%; growth at 10 µM (UACC-257): 63%; growth at 10 µM (MOLT-4): 98.5%; growth at 10 µM (SK-MEL-5): 78%; growth at 10 µM (Malme-3M): 105%; growth at 10 µM (Hs-578T): 97.8%; growth at 10 µM (NCI-H322M): 95.6%
CCOc1ccc(-c2cc(N)n(S(=O)(=O)c3ccc(OC)cc3)n2)cc1,98.4%,92.5%,89.9%,98.8%,96.6%,96.4%,103%,110%,92.4%,94.1%,92.5%,103%,101%,88.2%,105%,96.6%,97.7%,82.2%,98.7%,88.6%,growth at 10 µM (RXF 393): 95.9%; growth at 10 µM (CCRF-CEM): 86.8%; growth at 10 µM (K562): 105%; growth at 10 µM (COLO 205): 116%; growth at 10 µM (SF-268): 109%; growth at 10 µM (OVCAR-5): 107%; growth at 10 µM (SNB-19): 96.3%; growth at 10 µM (SN12C): 85.5%; growth at 10 µM (UO-31): 91.2%; growth at 10 µM (UACC-257): 86.6%; growth at 10 µM (MOLT-4): 85.2%; growth at 10 µM (SK-MEL-5): 97.5%; growth at 10 µM (Malme-3M): 114%; growth at 10 µM (Hs-578T): 99.7%; growth at 10 µM (NCI-H322M): 102%
CC1(C)CCc2cc(-c3ccn(S(=O)(=O)c4ccc(Cl)cc4Cl)n3)ccc2O1,103%,72.6%,97.4%,95.6%,94.5%,76.6%,96.1%,91.9%,93.3%,79%,68.9%,69%,95.7%,86.6%,104%,97%,87%,57.1%,91%,62.3%,growth at 10 µM (OVCAR-3): 101%; growth at 10 µM (CCRF-CEM): 62.4%; growth at 10 µM (K562): 75.7%; growth at 10 µM (COLO 205): 106%; growth at 10 µM (SF-268): 99.5%; growth at 10 µM (OVCAR-5): 97.5%; growth at 10 µM (SNB-19): 87.2%; growth at 10 µM (SN12C): 89.6%; growth at 10 µM (UO-31): 73.3%; growth at 10 µM (UACC-257): 97.1%; growth at 10 µM (MOLT-4): 84.8%; growth at 10 µM (SK-MEL-5): 97.3%; growth at 10 µM (Malme-3M): 85.1%; growth at 10 µM (Hs-578T): 98.8%; growth at 10 µM (NCI-H322M): 90.5%

# Source: ChEMBL document CHEMBL4715736, “Identification of anticancer agents based on the thieno[2,3-b]pyridine and 1H-pyrazole molecular scaffolds” (2016)
